Calls of active or inactive are those of the source. The rule behind the calls is not given here.
Key:
[1] = molecular target: Serine/threonine-protein kinase pim-1 (Homo sapiens) (UniProt P11309); test: Inhibition of PIM1 (unknown origin) at 1000 nM in the presence of ATP by Kinome scan method relative to control
[2] = molecular target: Mitogen-activated protein kinase 3 (Homo sapiens) (UniProt P27361); test: Inhibition of MAPK3 (unknown origin) at 100 nM in the presence of ATP by Kinome scan method relative to control
[3] = molecular target: Casein kinase I isoform delta (Homo sapiens) (UniProt P48730); test: Inhibition of CSNK1D (unknown origin) at 100 nM in the presence of ATP by Kinome scan method relative to control
[4] = molecular target: Tyrosine-protein kinase JAK2 (Homo sapiens) (UniProt O60674); test: Inhibition of JAK2 (unknown origin) at 1000 nM in the presence of ATP by Kinome scan method relative to control
Chain of Tyrosine-protein kinase JAK2 (Homo sapiens) (O60674 whole entry): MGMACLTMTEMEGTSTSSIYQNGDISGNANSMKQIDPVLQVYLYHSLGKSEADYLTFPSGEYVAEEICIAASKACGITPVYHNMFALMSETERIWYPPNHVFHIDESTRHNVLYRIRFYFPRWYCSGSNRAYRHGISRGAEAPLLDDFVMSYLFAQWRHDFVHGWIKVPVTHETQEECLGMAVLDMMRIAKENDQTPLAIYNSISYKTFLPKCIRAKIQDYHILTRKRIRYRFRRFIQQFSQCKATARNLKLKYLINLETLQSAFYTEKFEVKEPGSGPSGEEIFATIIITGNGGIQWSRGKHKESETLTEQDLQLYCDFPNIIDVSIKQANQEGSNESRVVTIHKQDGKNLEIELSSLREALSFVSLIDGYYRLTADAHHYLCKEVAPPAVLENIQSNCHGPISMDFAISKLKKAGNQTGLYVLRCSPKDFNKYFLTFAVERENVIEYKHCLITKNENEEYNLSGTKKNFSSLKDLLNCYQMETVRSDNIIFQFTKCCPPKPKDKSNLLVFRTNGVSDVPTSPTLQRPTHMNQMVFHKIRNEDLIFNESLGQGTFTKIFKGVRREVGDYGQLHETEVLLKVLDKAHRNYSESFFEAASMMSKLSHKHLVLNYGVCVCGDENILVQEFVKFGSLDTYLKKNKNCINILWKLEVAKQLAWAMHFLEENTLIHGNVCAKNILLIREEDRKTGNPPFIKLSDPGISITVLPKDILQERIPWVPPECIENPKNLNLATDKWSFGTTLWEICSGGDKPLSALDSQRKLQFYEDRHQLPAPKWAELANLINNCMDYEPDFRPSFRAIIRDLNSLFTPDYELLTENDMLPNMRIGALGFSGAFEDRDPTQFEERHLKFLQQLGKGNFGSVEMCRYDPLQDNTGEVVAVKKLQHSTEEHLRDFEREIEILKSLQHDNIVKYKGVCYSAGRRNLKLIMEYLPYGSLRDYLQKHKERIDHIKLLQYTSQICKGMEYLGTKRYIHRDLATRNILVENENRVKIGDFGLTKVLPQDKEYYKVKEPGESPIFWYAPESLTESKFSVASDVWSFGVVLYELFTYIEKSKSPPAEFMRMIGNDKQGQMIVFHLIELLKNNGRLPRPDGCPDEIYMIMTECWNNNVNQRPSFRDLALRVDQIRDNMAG

[5] = molecular target: Dual specificity protein kinase CLK2 (Homo sapiens, UniProt P49760); test: Inhibition of N-terminal FLAG-tagged CLK2 in human HCT-116 cells assessed as increase in CLK2 protein level at 0.5 to 0.1 uM incubated for 6 hrs by immunoblot analysis; format: cell-based; conditions: dose 0.5-0.1 µM
Chain of Dual specificity protein kinase CLK2 (P49760 whole entry, looked up): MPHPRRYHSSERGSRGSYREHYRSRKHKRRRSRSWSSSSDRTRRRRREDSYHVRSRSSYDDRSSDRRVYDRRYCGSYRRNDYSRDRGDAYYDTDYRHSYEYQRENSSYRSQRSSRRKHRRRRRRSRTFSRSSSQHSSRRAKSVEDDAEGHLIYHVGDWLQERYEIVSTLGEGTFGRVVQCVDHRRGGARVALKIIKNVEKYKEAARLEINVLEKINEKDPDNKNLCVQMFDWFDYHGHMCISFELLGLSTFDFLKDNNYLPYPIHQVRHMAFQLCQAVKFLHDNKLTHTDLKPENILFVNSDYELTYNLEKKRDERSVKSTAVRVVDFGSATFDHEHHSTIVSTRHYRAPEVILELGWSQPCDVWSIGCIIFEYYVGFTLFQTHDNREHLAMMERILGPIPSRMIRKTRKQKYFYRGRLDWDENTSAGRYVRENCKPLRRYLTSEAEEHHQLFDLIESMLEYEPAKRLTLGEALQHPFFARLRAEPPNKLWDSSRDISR

HCT-116 [6] = test: Induction of cell cycle arrest in human HCT-116 cells assessed as G0/G1 phase at 5 uM incubated for 24 hrs by flow cytometry analysis (Rvb=35.7%); format: functional
HCT-116 [7] = test: Induction of apoptosis in human HCT-116 cells assessed as late apoptosis at 0.5 uM incubated for > 6 hrs by annexin V/PI staining based analysis (Rvb=6.12%); format: functional
[8] = molecular target: Dual specificity mitogen-activated protein kinase kinase 1 (Homo sapiens) (UniProt Q02750); test: Inhibition of MAP2K1 (unknown origin) at 100 nM in the presence of ATP by Kinome scan method relative to control
Chain of Dual specificity mitogen-activated protein kinase kinase 1 (Homo sapiens) (Q02750 whole entry, canonical isoform): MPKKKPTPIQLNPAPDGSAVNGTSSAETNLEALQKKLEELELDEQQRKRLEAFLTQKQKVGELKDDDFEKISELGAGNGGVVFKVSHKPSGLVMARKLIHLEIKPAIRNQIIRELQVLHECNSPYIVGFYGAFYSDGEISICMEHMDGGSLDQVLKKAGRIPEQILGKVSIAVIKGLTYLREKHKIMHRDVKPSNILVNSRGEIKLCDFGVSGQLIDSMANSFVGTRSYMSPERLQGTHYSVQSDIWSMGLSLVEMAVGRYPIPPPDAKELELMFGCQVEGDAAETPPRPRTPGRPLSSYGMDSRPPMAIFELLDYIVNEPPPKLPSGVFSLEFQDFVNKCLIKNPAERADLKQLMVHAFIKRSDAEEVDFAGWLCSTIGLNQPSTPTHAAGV

[9] = molecular target: Dual specificity protein kinase CLK1 (Homo sapiens) (UniProt P49759); test: Inhibition of CLK (unknown origin) in human 184-hTERT cells assessed as induction in alternative splicing effect in S6K canonical isoform incubated for 6 hrs by RT-PCR analysis; format: cell-based; conditions: dose 0.2-5 µM
Chain of Dual specificity protein kinase CLK1 (Homo sapiens) (P49759 whole entry, looked up, canonical isoform): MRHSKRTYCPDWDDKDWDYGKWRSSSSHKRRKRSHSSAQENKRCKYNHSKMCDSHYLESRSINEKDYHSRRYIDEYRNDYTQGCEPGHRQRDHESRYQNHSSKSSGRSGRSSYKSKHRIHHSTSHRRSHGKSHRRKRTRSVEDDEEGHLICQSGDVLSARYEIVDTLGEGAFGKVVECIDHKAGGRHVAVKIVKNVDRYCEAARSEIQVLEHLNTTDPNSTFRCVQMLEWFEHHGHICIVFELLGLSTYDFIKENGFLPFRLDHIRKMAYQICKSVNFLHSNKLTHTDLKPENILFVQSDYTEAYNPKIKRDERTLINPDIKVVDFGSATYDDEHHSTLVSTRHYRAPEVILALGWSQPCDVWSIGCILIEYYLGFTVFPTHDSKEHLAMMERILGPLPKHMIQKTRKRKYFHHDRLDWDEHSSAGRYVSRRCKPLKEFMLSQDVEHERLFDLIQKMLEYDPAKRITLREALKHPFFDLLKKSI
Method in brief: (§1)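 Cells exposed to graded T3 concentrations for 6 h (chosen to avoid cytotoxicity), with a DMSO vehicle control. Total RNA was reverse-transcribed with oligo-dT primers. Targeted splice or conjoined-gene products were quantified by real-time qPCR or by targeted next-generation sequencing. Conjoined-gene isoform expression was normalized to a sequenced housekeeping gene.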

[10] = molecular target: Aurora kinase B (Homo sapiens) (UniProt Q96GD4); test: Inhibition of AURKB (unknown origin) at 100 nM in the presence of ATP by Kinome scan method relative to control
[11] = molecular target: Aurora kinase A (Homo sapiens) (UniProt O14965); test: Inhibition of AURKA (unknown origin) at 1000 nM in the presence of ATP by Kinome scan method relative to control
[12] = molecular target: RAC-alpha serine/threonine-protein kinase (Homo sapiens) (UniProt P31749); test: Inhibition of AKT1 (unknown origin) at 100 nM in the presence of ATP by Kinome scan method relative to control
Chain of RAC-alpha serine/threonine-protein kinase (Homo sapiens) (P31749 whole entry): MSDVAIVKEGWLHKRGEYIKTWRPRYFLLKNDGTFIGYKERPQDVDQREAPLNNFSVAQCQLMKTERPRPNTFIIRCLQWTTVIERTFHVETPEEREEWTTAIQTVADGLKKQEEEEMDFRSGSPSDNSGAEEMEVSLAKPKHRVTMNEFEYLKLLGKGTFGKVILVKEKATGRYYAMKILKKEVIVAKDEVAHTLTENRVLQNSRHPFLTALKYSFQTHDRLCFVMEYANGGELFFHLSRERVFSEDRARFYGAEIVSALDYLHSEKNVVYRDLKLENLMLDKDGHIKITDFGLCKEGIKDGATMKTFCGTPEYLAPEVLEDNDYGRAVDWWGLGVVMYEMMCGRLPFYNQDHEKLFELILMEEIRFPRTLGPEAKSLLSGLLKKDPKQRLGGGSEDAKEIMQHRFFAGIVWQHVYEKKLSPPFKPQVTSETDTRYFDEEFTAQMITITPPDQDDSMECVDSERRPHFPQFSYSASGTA

[13] = molecular target: Mitogen-activated protein kinase 1 (Homo sapiens) (UniProt P28482); test: Inhibition of MAPK1 (unknown origin) at 1000 nM in the presence of ATP by Kinome scan method relative to control
[14] = Stability of compound in tissue culture medium assessed as remaining parent compound at 5.30 uM incubated for 48 hrs; format: physicochemical; conditions: read-out: Stability
[15] = molecular target: Rho-associated protein kinase 1 (Homo sapiens) (UniProt Q13464); test: Inhibition of ROCK1 (unknown origin) at 100 nM in the presence of ATP by Kinome scan method relative to control
Chain of Rho-associated protein kinase 1 (Homo sapiens) (Q13464 2-1354 limits assumed): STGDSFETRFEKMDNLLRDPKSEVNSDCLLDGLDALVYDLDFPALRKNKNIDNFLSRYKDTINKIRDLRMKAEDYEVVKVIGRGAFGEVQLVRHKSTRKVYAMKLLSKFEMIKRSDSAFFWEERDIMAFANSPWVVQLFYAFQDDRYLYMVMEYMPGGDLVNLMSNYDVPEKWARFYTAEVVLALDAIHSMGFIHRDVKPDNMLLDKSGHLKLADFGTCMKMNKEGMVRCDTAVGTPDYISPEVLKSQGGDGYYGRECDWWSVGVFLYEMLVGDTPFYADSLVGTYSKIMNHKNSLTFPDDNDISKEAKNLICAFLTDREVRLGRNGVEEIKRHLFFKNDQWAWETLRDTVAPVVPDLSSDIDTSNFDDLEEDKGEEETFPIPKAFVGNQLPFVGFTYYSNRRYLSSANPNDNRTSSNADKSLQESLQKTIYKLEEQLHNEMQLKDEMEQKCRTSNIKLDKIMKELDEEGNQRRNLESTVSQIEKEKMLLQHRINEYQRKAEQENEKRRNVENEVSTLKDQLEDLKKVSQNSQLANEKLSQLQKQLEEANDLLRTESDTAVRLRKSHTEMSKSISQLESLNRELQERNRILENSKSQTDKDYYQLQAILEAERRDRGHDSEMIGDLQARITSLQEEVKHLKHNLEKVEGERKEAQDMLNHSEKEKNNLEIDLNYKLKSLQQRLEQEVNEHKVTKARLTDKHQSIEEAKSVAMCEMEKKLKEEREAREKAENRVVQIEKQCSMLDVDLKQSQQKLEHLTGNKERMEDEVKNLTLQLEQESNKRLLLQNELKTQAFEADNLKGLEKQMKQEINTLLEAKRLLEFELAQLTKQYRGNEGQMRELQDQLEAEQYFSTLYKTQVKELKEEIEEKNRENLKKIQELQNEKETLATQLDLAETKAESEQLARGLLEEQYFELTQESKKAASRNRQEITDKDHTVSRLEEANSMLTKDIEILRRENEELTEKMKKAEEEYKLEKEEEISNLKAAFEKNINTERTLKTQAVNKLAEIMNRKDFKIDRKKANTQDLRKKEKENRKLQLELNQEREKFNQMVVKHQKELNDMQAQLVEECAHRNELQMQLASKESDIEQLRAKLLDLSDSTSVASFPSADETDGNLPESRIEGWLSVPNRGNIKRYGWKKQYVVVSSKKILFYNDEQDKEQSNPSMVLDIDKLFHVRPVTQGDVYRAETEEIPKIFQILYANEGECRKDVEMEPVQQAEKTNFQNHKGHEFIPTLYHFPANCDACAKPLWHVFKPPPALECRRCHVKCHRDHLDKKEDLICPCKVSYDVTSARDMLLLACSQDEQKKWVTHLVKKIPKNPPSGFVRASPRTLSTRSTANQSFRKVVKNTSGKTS

[16] = molecular target: 3-phosphoinositide-dependent protein kinase 1 (PDPK1) (Homo sapiens) (UniProt O15530); test: Inhibition of PDK1 Direct (unknown origin) at 1000 nM in the presence of ATP by Kinome scan method relative to control
Chain of 3-phosphoinositide-dependent protein kinase 1 (PDPK1) (Homo sapiens) (O15530 whole entry, looked up): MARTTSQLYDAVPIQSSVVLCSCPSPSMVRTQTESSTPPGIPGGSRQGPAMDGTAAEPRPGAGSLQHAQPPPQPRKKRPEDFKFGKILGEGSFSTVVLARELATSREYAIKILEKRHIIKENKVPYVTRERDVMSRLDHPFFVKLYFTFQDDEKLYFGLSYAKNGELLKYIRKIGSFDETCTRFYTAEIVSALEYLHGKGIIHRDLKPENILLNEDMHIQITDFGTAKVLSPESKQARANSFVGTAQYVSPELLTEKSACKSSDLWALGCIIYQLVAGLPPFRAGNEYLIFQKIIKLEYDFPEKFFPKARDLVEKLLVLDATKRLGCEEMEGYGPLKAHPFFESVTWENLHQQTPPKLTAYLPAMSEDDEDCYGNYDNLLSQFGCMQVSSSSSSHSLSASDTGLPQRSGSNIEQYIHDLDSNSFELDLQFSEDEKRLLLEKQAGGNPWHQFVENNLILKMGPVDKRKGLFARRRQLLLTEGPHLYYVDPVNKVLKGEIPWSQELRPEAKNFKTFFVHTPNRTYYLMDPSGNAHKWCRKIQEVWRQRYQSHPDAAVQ

[17] = molecular target: Dual specificity protein kinase CLK1 (Homo sapiens) (UniProt P49759); test: Inhibition of CLK (unknown origin) in human HCT-116 cells assessed as decrease in SRSF4 phosphorylation level at 0.5 to 1.0 uM incubated for 6 hrs by immunoblot analysis; format: cell-based; conditions: dose 0.5-1 µM
[18] = molecular target: Dual specificity tyrosine-phosphorylation-regulated kinase 3 (Homo sapiens) (UniProt O43781); test: Inhibition of DYRK3 (unknown origin) at 123 nM in the presence of ATP by Kinome scan method relative to control; conditions: time > 6.0 hrs
HCT-116 [19] = test: Induction of cell cycle arrest in human HCT-116 cells assessed as G0/G1 phase at 0.1 uM incubated for 6 hrs by flow cytometry analysis (Rvb=35.0%); format: functional
[20] = molecular target: Dual specificity protein kinase CLK1 (Homo sapiens) (UniProt P49759); test: Inhibition of CLK (unknown origin) in human HCT-116 cells assessed as induction in alternative splicing effect in S6K canonical isoform incubated for 6 hrs by RT-PCR analysis; format: cell-based; conditions: dose 0.2-5 µM; method in brief: as §1
[21] = molecular target: Dual specificity protein kinase CLK1 (Homo sapiens) (UniProt P49759); test: Inhibition of CLK (unknown origin) in human HCT-116 cells assessed as induction in alternative splicing effect in S6K skipped exon /canonical form incubated for 6 hrs by RT-PCR analysis; format: cell-based; conditions: dose 0.2-5 µM; method in brief: as §1
[22] = molecular target: Glycogen synthase kinase-3 beta (Homo sapiens) (UniProt P49841); test: Inhibition of GSK3B (unknown origin) at 1000 nM in the presence of ATP by Kinome scan method relative to control
[23] = molecular target: Tyrosine-protein kinase ABL1 (Homo sapiens) (UniProt P00519); test: Inhibition of ABL1 (unknown origin) at 1000 nM in the presence of ATP by Kinome scan method relative to control; conditions: time > 6.0 hrs
[24] = molecular target: Serine/threonine-protein kinase B-raf (Homo sapiens) (UniProt P15056); test: Inhibition of BRAF (unknown origin) at 1000 nM in the presence of ATP by Kinome scan method relative to control
HCT-116 [25] = test: Induction of apoptosis in human HCT-116 cells assessed as early apoptosis at 10 uM incubated for > 6 hrs by annexin V/PI staining based analysis (Rvb=3.29%); format: functional
[26] = molecular target: Serine/threonine-protein kinase mTOR (Homo sapiens) (UniProt P42345); test: Inhibition of FRAP1 (unknown origin) at 100 nM in the presence of ATP by Kinome scan method relative to control
[27] = molecular target: Proto-oncogene tyrosine-protein kinase receptor Ret (Homo sapiens) (UniProt P07949); test: Inhibition of RET (unknown origin) at 100 nM in the presence of ATP by Kinome scan method relative to control
[28] = molecular target: Dual specificity tyrosine-phosphorylation-regulated kinase 1B (Homo sapiens, UniProt Q9Y463); test: Inhibition of DYRK1B (unknown origin) at 123 nM in the presence of ATP by Kinome scan method relative to control; conditions: time > 6.0 hrs
[29] = molecular target: 3-phosphoinositide-dependent protein kinase 1 (PDPK1) (Homo sapiens) (UniProt O15530); test: Inhibition of PDK1 Direct (unknown origin) at 100 nM in the presence of ATP by Kinome scan method relative to control

`CN1CCN(C(=O)C(C)(C)c2ccc(C(=O)Nc3cn4cc(-c5ccncc5)ccc4n3)cc2)CC1` [T3-CLK] gave an inhibition [1] of 11%, an inhibition [2] of 6% and an inhibition [3] of -3%. The inhibition [4] was -6%, the inhibition [5] was “Active” and the Activity (HCT-116 [6]) was 13.3%. The Activity (HCT-116 [7]) was 6.85%, the inhibition [8] was 12% and the inhibition [9] was “Dose-Dependent Effect”. The inhibition [10] was 7%, the inhibition [11] was 9% and the inhibition [12] was -8%. It also gave an inhibition [13] of 4%, a remaining at 48 h, 5.3 µM [14] of 98.7% and an inhibition [15] of 5%. The inhibition [16] was 2%, the inhibition [17] was “Active” and the inhibition [18] was -2%. For the same compound, the Activity (HCT-116 [19]) was 24%, the inhibition [20] was “Dose-Dependent Effect” and the inhibition [21] was “Dose-Dependent Effect”. The inhibition [22] was -3%, the inhibition [23] was 56% and the inhibition [24] was 17%. The Activity (HCT-116 [25]) was 3.7%, the inhibition [26] was -6% and the inhibition [27] was -1%. It also gave an inhibition [28] of 63% and an inhibition [29] of -1%.

From ChEMBL document CHEMBL5696444 (Nat Commun, 2017)
